Series [1] has as its target T1, Protein deacetylase HDAC6 (Homo sapiens) (UniProt Q9UBN7).
T1 sequence (whole entry): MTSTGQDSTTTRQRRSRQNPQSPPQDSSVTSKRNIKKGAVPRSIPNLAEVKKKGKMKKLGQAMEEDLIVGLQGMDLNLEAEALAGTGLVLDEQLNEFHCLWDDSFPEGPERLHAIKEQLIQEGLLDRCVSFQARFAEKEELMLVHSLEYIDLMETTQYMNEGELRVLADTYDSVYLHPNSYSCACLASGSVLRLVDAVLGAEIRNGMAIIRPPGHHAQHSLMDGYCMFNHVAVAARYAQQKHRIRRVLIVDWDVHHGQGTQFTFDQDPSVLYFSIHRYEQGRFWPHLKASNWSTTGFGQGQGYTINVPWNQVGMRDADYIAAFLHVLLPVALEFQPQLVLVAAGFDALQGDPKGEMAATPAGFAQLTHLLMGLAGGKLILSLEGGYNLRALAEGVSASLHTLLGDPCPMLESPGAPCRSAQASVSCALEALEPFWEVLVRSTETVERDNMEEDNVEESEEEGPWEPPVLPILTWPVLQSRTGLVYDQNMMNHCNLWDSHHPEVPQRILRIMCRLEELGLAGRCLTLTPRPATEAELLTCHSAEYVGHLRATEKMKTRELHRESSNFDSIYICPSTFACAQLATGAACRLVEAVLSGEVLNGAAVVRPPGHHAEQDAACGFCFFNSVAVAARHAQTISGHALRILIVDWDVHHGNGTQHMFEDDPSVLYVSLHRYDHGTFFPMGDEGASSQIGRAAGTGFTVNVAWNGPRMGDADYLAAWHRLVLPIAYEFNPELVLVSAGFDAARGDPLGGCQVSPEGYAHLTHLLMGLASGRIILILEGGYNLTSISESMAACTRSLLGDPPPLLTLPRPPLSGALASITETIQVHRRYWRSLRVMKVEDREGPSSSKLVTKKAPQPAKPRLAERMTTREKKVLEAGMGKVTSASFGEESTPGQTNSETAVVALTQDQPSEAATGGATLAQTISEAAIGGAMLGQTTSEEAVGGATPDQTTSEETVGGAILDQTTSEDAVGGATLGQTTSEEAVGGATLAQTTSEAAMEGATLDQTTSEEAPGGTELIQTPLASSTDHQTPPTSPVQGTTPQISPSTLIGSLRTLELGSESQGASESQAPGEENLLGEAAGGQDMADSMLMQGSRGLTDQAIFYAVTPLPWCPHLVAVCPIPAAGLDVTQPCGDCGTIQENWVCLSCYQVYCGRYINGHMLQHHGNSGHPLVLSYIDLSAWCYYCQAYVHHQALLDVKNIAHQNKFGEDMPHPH
Description: Inhibition of HDAC6 in human SH-SY5Y cells transfected with pCAX FLAG APP and pRK5-EGFP-Tau P301L plasmids assessed as suppression of phosphorylated tau P301L mutant-induced apoptosis by measuring accumulation at sub-G1 phase at 0.01 uM after 24 hrs by propidium iodide staining-based flow cytometry (reference value: 22.01%). Also noted: scale not given: the % may be the effect or the level left. Type of series: cell-based. In general terms: A flow cytometer gives signals particle by particle.

Series [2] is described as follows: Ratio of drug level in brain to plasma in Sprague-Dawley rat at 50 mg/kg, po after 1 hr. It is filed as ADME, organism-based. The note with it: read-out: BPR.
Series [3] deals with Mus musculus. Kind of series: In vivo inhibition of HDAC6 in scopolamine-treated 3xTg-AD transgenic mouse brain hippocampal CA1 region assessed as increase in acetyl-alpha-tubulin level at 50 mg/kg, po by Western blot analysis. It is filed as functional, organism-based. In outline: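 Female 3xTg-AD mice, fed standard diet to 6 months of age, then dosed orally at 50 or 100 mg/kg once daily for three months. Brains removed; hippocampal tissue lysates immunoblotted for acetyl-α-tubulin and phospho-tau Ser396 and Ser404. Mean ± STD; one-way ANOVA.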

A short description of series [4]: Ratio of drug level in brain to plasma in Sprague-Dawley rat at 50 mg/kg, po after 3 hrs. It is filed as ADME, organism-based. The note with it: read-out: BPR.
Series [5] concerns SH-SY5Y. Kind of series: Inhibition of APP levels in human SH-SY5Y cells transfected with pCAX FLAG APP and pRK5-EGFP-Tau P301L plasmids at 1 uM after 24 hrs by Western blot analysis. Type of series: functional, cell-based. In outline:
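SH-SY5Y or Neuro-2a cells cotransfected 24 h with pCAX APP695 and pRK5-EGFP-Tau P301L, then treated 24 h at 1 µM. 20 µg lysate protein immunoblotted for APP and phospho-tau Ser396/Ser404. Mean ± STD of three independent experiments; Student's t-test.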
(In western blotting, separated proteins are transferred to a membrane and probed.)

Series [6] concerns the target T1, Protein deacetylase HDAC6 (Homo sapiens). Description: Inhibition of HDAC6 in human SH-SY5Y cells transfected with pCAX FLAG APP and pRK5-EGFP-Tau P301L plasmids assessed as increase in coimmunoprecipitation of ubiquitin with phosphorylated tau at Ser396 residue at 1 uM after 24 hrs. It is filed as cell-based. In outline: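 In APP695/Tau P301L-cotransfected SH-SY5Y cells treated 24 h at 1 µM, lysates (30 µg) were immunoprecipitated with anti-ubiquitin antibody and protein A/G beads overnight at 4 °C, then immunoblotted for phospho-tau Ser396 after 8% SDS-PAGE.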

Series [7] deals with Mus musculus. Description: In vivo inhibition of HDAC6 in 3xTg-AD transgenic mouse brain hippocampal CA1 region assessed as downregulation of […] expression of beta-amyloid at 50 mg/kg, po administered daily for 3 months by immunohistochemical analysis. Type of series: functional, organism-based.
The test system of series [8] is Rattus norvegicus. Kind of series: In vivo inhibition of HDAC6 in Wistar rat brain hippocampal CA1 region assessed as downregulation of scopolamine-mediated increase in Tau phosphorylation at Ser396/Ser404 residues by immunohistochemical analysis. Type of series: functional, organism-based. In outline: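 Male Wistar rats, 7 weeks old, dosed orally at 25 mg/kg in 1% carboxymethyl cellulose/0.5% Tween 80 once daily. Scopolamine 1 mg/kg i.p. 90 min before test trial (controls excluded). Morris water maze (hidden platform escape latency), elevated plus maze (started at open-arm end, time to closed arm), then CA1 phospho-tau Ser396/Ser404 immunohistochemistry.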

Series [9] relates to Mus musculus. Kind of series: In vivo inhibition of HDAC6 in 3xTg-AD transgenic mouse brain hippocampal CA1 region assessed as downregulation of scopolamine-mediated increase in Tau phosphorylation at Ser404 residue at 50 mg/kg, po administered daily for 3 months by immunohistochemical analysis. It is filed as functional, organism-based. In outline: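 Female 3xTg-AD mice, standard diet to 6 months of age, then 50 mg/kg orally once daily for three months; memantine 30 mg/kg in water as comparator. Brains removed and hippocampal CA1 sections immunostained for acetyl-α-tubulin and phospho-tau Ser396 and Ser404. Mean ± STD; one-way ANOVA.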

The nature of series [10]: Drug uptake in Sprague-Dawley rat brain at 50 mg/kg, po after 1 hr by HPLC-MS/MS analysis. It is filed as ADME, organism-based. The note with it: read-out: Drug uptake.
A short description of series [11]: Toxicity in Balb/c mouse assessed as survival rate at 500 mg/kg, ip qd administered for 6 days followed by 1 week recovery (reference value: 100%). Type of series: organism-based. To be noted: in vivo.
A short description of series [12]: Toxicity in Balb/c mouse assessed as survival rate at 100 mg/kg, ip qd administered for 6 days followed by 1 week recovery (reference value: 100%). Type of series: organism-based. To be noted: in vivo.
The nature of series [13]: Drug uptake in Sprague-Dawley rat brain at 50 mg/kg, po after 3 hrs by HPLC-MS/MS analysis. The note with it: read-out: Drug uptake. It is filed as ADME, organism-based.

Here are results for one compound from ChEMBL document CHEMBL4196108, “5-Aroylindoles Act as Selective Histone Deacetylase 6 Inhibitors Ameliorating Alzheimer's Disease Phenotypes” (J Med Chem, 2018).

Calls of active or inactive are those of the source. No cut-off for these calls is given here.

With `COc1ccc(C(=O)c2ccc3c(ccn3Cc3ccc(C(=O)NO)cc3)c2)cc1`, the Activity in series [1] stood at 15.6%. Moreover, the Kp at 1 h in series [2] was 1.19. Besides, the inhibition result in [3], in series [5], in [6], in series [7], in series [8] and in series [9] was “Active” in each case. Besides, the Kp at 3 h in series [4] is 0.86. Further, in series [10], the concentration at 1 h amounted to 10.4 ng/g. The survival in series [11] and in series [12] was 100% throughout. In addition, in [13], the concentration at 3 h was found to be 6.3 ng/g.
